Assay results: ChEMBL document CHEMBL2429791, “Preparation of asymmetric urea derivatives that target prostate-specific membrane antigen for SPECT imaging” (J Med Chem, 2013)

How the values were obtained:
Liver [1] = test: Biodistribution in liver of C.B.-17/Icr […] Jcl mouse xenografted with human LNCAP and PC3 cells at 25.9 MBq, iv after 2 mins; format: ADME, organism-based; conditions: in vivo
How it was run: (§1)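 ¹²⁵I-labelled tracer given iv by tail vein to mice (22–24 g) bearing LNCaP (left shoulder) and PC-3 (right shoulder) xenografts of about 5–10 mm, grown from 1–5 × 10⁶ cells in 1:1 Matrigel. n=4 per time point; decapitated at 2 min, 30 min, 1, 3, 6 h. Tissues weighed and counted; uptake as %ID/g, mean ± SD.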

Heart [2] = test: Biodistribution in heart of C.B.-17/Icr +/+ Jcl mouse xenografted with human LNCAP and PC3 cells at 25.9 MBq, iv after 3 hrs; format: ADME, organism-based; conditions: in vivo; how it was run: as §1
Nucleic Acid [3] = test: Ratio of drug level in human LNCAP cells xenografted in C.B.-17/Icr +/+ Jcl mouse to muscle of C.B.-17/Icr +/+ Jcl mouse xenografted with human LNCAP and PC3 cells at 25.9 MBq, iv after 1 hr; format: ADME, organism-based; conditions: in vivo
How it was run: (§2)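 Tumor-to-blood and tumor-to-muscle ratios were calculated from %ID/g values in ¹²⁵I-tracer biodistribution in LNCaP/PC-3 xenografted mice. Tail-vein dosing, n=4 per time point, sacrifice at 2 min, 30 min, 1, 3 or 6 h.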

Stomach = test: Biodistribution in stomach of C.B.-17/Icr +/+ Jcl mouse xenografted with human LNCAP and PC3 cells at 25.9 MBq, iv after 30 mins; format: ADME, organism-based; conditions: in vivo, 0.5 h
How it was run: (§3)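 Radioiodinated (¹²⁵I) tracer given by tail-vein injection to mice bearing LNCaP (left shoulder) and PC-3 (right shoulder) xenografts, 22–24 g, grown to about 5–10 mm. Groups of n=4 were decapitated at 2 min, 30 min, 1 h, 3 h or 6 h. Tissues were weighed and counted, and uptake was expressed as %ID/g (mean ± SD).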

Kidney = test: Biodistribution in kidney of C.B.-17/Icr […] Jcl mouse xenografted with human LNCAP and PC3 cells at 25.9 MBq, iv after 2 mins; format: ADME, organism-based; conditions: in vivo; how it was run: as §1
Nucleic Acid [4] = test: Ratio of drug level in human LNCAP cells to human PC3 cells xenografted in C.B.-17/Icr […] Jcl mouse at 25.9 MBq, iv after 30 mins; format: ADME, organism-based; conditions: in vivo, 0.5 h
Heart [5] = test: Biodistribution in heart of C.B.-17/Icr +/+ Jcl mouse xenografted with human LNCAP and PC3 cells at 25.9 MBq, iv after 6 hrs; format: ADME, organism-based; conditions: in vivo; how it was run: as §1
Muscle tissue [6] = test: Biodistribution in muscle of C.B.-17/Icr +/+ Jcl mouse xenografted with human LNCAP and PC3 cells at 25.9 MBq, iv after 1 hr; format: ADME, organism-based; conditions: in vivo; how it was run: as §3
Liver [7] = test: Biodistribution in liver of C.B.-17/Icr […] Jcl mouse xenografted with human LNCAP and PC3 cells at 25.9 MBq, iv after 6 hrs; format: ADME, organism-based; conditions: in vivo; how it was run: as §1
Heart [8] = test: Biodistribution in heart of C.B.-17/Icr +/+ Jcl mouse xenografted with human LNCAP and PC3 cells at 25.9 MBq, iv after 30 mins; format: ADME, organism-based; conditions: in vivo, 0.5 h; how it was run: as §1
PC-3 [9] = test: Biodistribution in PC3 cells in C.B.-17/Icr +/+ Jcl mouse xenografted with human LNCAP and PC3 cells at 25.9 MBq, iv after 6 hrs; format: ADME, organism-based; conditions: in vivo; how it was run: as §1
Spleen = test: Biodistribution in spleen of C.B.-17/Icr +/+ Jcl mouse xenografted with human LNCAP and PC3 cells at 25.9 MBq, iv after 2 mins; format: ADME, organism-based; conditions: in vivo; how it was run: as §3
Serum = test: Drug degradation in C.B.-17/Icr +/+ Jcl mouse serum after 18 hrs; format: ADME, cell-free
How it was run: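 Serum came from heart blood of isoflurane-anesthetized male C.B.-17/Icr +/+ mice (20–22 g), centrifuged at 1,500 × g and stored at −80 °C. ¹²⁵I tracer was incubated in serum at 37 °C, then methanol was added. The sample was centrifuged at 5,000 × g, passed through a 0.45 μm filter, and analyzed by radio-HPLC for intact tracer versus degradation peaks.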

Intestine = test: Biodistribution in intestine of C.B.-17/Icr +/+ Jcl mouse xenografted with human LNCAP and PC3 cells at 25.9 MBq, iv after 2 mins; format: ADME, organism-based; conditions: in vivo; how it was run: as §1
LNCaP [10] = test: Biodistribution in LNCAP cells in C.B.-17/Icr +/+ Jcl mouse xenografted with human LNCAP and PC3 cells at 25.9 MBq, iv after 1 hr; format: ADME, organism-based; conditions: in vivo; how it was run: as §1
[11] = Distribution coefficient, log D of the compound; format: physicochemical; conditions: octanol/water
Blood = test: Biodistribution in blood of C.B.-17/Icr +/+ Jcl mouse xenografted with human LNCAP and PC3 cells at 25.9 MBq, iv after 2 mins; format: ADME, organism-based; conditions: in vivo; how it was run: as §1
Muscle tissue [12] = test: Biodistribution in muscle of C.B.-17/Icr +/+ Jcl mouse xenografted with human LNCAP and PC3 cells at 25.9 MBq, iv after 3 hrs; format: ADME, organism-based; conditions: in vivo; how it was run: as §3
[13] = Ratio of drug level in human PC3 cells xenografted in C.B.-17/Icr +/+ Jcl mouse to blood of C.B.-17/Icr +/+ Jcl mouse xenografted with human LNCAP and PC3 cells at 25.9 MBq, iv after 6 hrs; format: ADME, organism-based; conditions: PC3 tumour xenograft relative to blood
How it was run: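 Mice (22–24 g) carried PC-3 (right shoulder) and LNCaP (left shoulder) tumors, raised by injecting 1–5 × 10⁶ cells in 1:1 PBS/Matrigel and used at about 5–10 mm diameter. [¹²⁵I]-tracer was given via the tail vein, n=4 per time point, and mice were decapitated at 2 min, 30 min, 1, 3 or 6 h. Tissues were weighed and γ-counted as %ID/g. Tumor/blood and tumor/muscle ratios were taken from %ID/g, mean ± SD.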

Lung = test: Biodistribution in lung of C.B.-17/Icr +/+ Jcl mouse xenografted with human LNCAP and PC3 cells at 25.9 MBq, iv after 3 hrs; format: ADME, organism-based; conditions: in vivo; how it was run: as §3
Nucleic Acid [14] = test: Ratio of drug level in human LNCAP cells xenografted in C.B.-17/Icr +/+ Jcl mouse to muscle of C.B.-17/Icr +/+ Jcl mouse xenografted with human LNCAP and PC3 cells at 25.9 MBq, iv after 3 hrs; format: ADME, organism-based; conditions: in vivo; how it was run: as §2
LNCaP [15] = test: Biodistribution in LNCAP cells in C.B.-17/Icr +/+ Jcl mouse xenografted with human LNCAP and PC3 cells at 25.9 MBq, iv after 30 mins; format: ADME, organism-based; conditions: in vivo, 0.5 h; how it was run: as §1
PC-3 [16] = test: Biodistribution in PC3 cells in C.B.-17/Icr +/+ Jcl mouse xenografted with human LNCAP and PC3 cells at 25.9 MBq, iv after 2 mins; format: ADME, organism-based; conditions: in vivo; how it was run: as §1
[17] = Ratio of drug level in human LNCAP cells xenografted in C.B.-17/Icr +/+ Jcl mouse to blood of C.B.-17/Icr +/+ Jcl mouse xenografted with human LNCAP and PC3 cells at 25.9 MBq, iv after 30 mins; format: ADME, organism-based; conditions: LNCAP tumour xenograft relative to blood; how it was run: as §2
PC-3 [18] = test: Biodistribution in PC3 cells in C.B.-17/Icr +/+ Jcl mouse xenografted with human LNCAP and PC3 cells at 25.9 MBq, iv after 3 hrs; format: ADME, organism-based; conditions: in vivo; how it was run: as §1
Nucleic Acid [19] = test: Ratio of drug level in human LNCAP cells xenografted in C.B.-17/Icr +/+ Jcl mouse to muscle of C.B.-17/Icr +/+ Jcl mouse xenografted with human LNCAP and PC3 cells at 25.9 MBq, iv after 2 mins; format: ADME, organism-based; conditions: in vivo; how it was run: as §2

O=C(O)CC[C@H](NC(=O)N[C@@H](CSC1CC(=O)N(CCCC[C@H](NC(=O)CNC(=O)c2cccc([125I])c2)C(=O)O)C1=O)C(=O)O)C(=O)O (stereo partly specified)
Drug uptake (Liver [1]): 22.5 % ID/g | Drug uptake (Heart [2]): 0.7 % ID/g | Ratio (Nucleic Acid [3]): 15.5 | Drug uptake (Stomach): 2.2 %ID | Drug uptake (Kidney): 68.1 % ID/g | Ratio (Nucleic Acid [4]): 10.1 | Drug uptake (Heart [5]): 0.4 % ID/g | Drug uptake (Muscle tissue [6]): 0.5 % ID/g | Drug uptake (Liver [7]): 4.5 % ID/g | Drug uptake (Heart [8]): 2.1 % ID/g | Drug uptake (PC-3 [9]): 0.2 % ID/g | Drug uptake (Spleen): 12.5 % ID/g | Stability (Serum): Unstable | Drug uptake (Intestine): 3.6 % ID/g | Drug uptake (LNCaP [10]): 7 % ID/g | logD [11]: -1.97 | Drug uptake (Blood): 7.4 % ID/g | Drug uptake (Muscle tissue [12]): 0.2 % ID/g | Kp at 6 h [13]: 0.4 | Drug uptake (Lung): 1.2 % ID/g | Ratio (Nucleic Acid [14]): 49.4 | Drug uptake (LNCaP [15]): 9.5 % ID/g | Drug uptake (PC-3 [16]): 2.7 % ID/g | Kp at 0.5 h [17]: 7.2 | Drug uptake (PC-3 [18]): 0.3 % ID/g | Ratio (Nucleic Acid [19]): 2.9
